What was measured:
[1] = Metabolic stability in CD1 mouse liver microsomes assessed as intrinsic clearance measured upto 60 mins by LC-MS/MS analysis; format: ADME; conditions: read-out: CLH
How it was run: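 CD1 mouse liver microsomes at 0.25 mg/mL, compound at 0.5 µM, pH 7.4, 37 °C, started with NADPH. Sampled at 0, 5, 10, 20, 30 and 60 min and quenched with acetonitrile:methanol containing tolbutamide. Measured by LC-MS/MS; CLint (k × 1000/0.25, µL/min/mg) derived by non-linear regression of % remaining over time.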

[2] = Selectivity index, ratio of CC50 for cytotoxicity against human MRC5 cells to EC50 for Trypanosoma cruzi Tulahuen CL2 amastigotes expressing beta galactosidase infected in human MRC5 cells; format: toxicity, cell-based; conditions: read-out: Selectivity Index
How it was run: (§1)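 T. cruzi Tulahuen CL2 β-galactosidase strain grown in MRC-5 cells (MEM, 5% heat-inactivated FCS, 37 °C, 5% CO2). MRC-5 cells (4 x 10^3/well) plus parasites (4 x 10^4/well) exposed 7 days to 4-fold dilutions from 64 µM down; final DMSO <1%. CPRG with Nonidet added, absorbance at 540 nm after 4 h. IC50 calculated against untreated-infected (100%) and non-infected (0%) controls. SI = MRC-5 CC50/IC50.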

Trypanosoma cruzi = experiment: Antitrypanosomal activity against Trypanosoma cruzi Tulahuen CL2 amastigotes expressing beta galactosidase infected in human MRC5 cells assessed as reduction in parasite burden using chlorophenol red beta-D-galactopyranoside as substrate and measured after 7 days by spectrophotometric analysis; format: functional, organism-based; conditions: Tulahuen CL2, MRC5, 168 h; how it was run: as §1

Row | Structure (SMILES) | microsomal CLint [1] | selectivity ratio [2] | IC50 (Trypanosoma cruzi)
1 | CCCn1c(NC(=O)c2cccc(C(F)(F)F)n2)nc2ccc(F)cc21 | 467 µL/min/mg | > 28 | 2.3 µM
2 | CC(C)(C)Cn1c(NC(=O)c2cccnc2)nc2cc(F)c(F)cc21 | 131 µL/min/mg | > 80 | 0.8 µM
3 | Cc1nn[nH]c1C(=O)Nc1nc2ccc(C#N)cc2n1CC(F)(F)F | 141 µL/min/mg | 1 | 64 µM
4 | CC(C)(C)Cn1c(NC(=O)c2cccnc2)nc2ccc(C#N)cc21 | 87 µL/min/mg | > 7 | 8.7 µM
5 | Cc1nnnn1CC(=O)Nc1nc2ccc(C#N)cc2n1CC(F)(F)F | 23 µL/min/mg | > 1 | 50 µM
6 | COCCn1c(NC(=O)c2ccnn2C)nc2ccc(C#N)cc21 | 98 µL/min/mg | > 7 | 8.8 µM
7 | Cn1ccc(C(=O)Nc2nc3ccc(C#N)cc3n2CC(F)(F)F)n1 | 73 µL/min/mg | 1 | 64 µM
8 | N#Cc1ccc2nc(NC(=O)c3ccnn3C3CC3)n(CC(F)(F)F)c2c1 | – | 3 | 0.99 µM
9 | O=C(Nc1nc2ccc(F)cc2n1CC(F)(F)F)c1cccnc1 | 98 µL/min/mg | 13 | 4.2 µM
10 | CCCn1c(NC(=O)Cc2cc(F)ccc2F)nc2ccccc21 | – | – | 2.2 µM
11 | Cn1nccc1C(=O)Nc1nc2cc(CN3CCOCC3)ccc2n1CC(F)(F)F | 23 µL/min/mg | 5 | 8.3 µM
12 | CC(C)(C)Cn1c(NC(=O)c2cc(C(F)(F)F)n[nH]2)nc2cc(C#N)cnc21 | 23 µL/min/mg | 3 | 1.5 µM
13 | CCCn1c(NC(=O)Cc2ccc(F)cc2)nc2cccnc21 | 1500 µL/min/mg | > 49 | 1.3 µM
14 | CCCn1c(NC(=O)Nc2ccc(Cl)cc2)nc2ccccc21 | – | – | > 64 µM
15 | CC(C)(C)Cn1c(NC(=O)c2ccc(C(F)(F)F)nc2)nc2ccc(C#N)cc21 | – | > 1 | 52 µM
16 | Cn1nccc1C(=O)Nc1nc2cc(C(F)(F)F)cnc2n1CC(C)(C)C | 37 µL/min/mg | 7 | 0.57 µM
17 | Cn1nccc1C(=O)Nc1nc2ccc(C#N)cc2n1CC(F)F | 383 µL/min/mg | 5 | 2.4 µM
18 | CCCn1c(NCc2ccc(F)cc2)nc2cc(F)ccc21 | – | – | 25 µM

Row | Structure (SMILES) | microsomal CLint [1] | selectivity ratio [2] | IC50 (Trypanosoma cruzi)
19 | CCCn1c(NC(=O)Cc2ccc(F)cc2)nc2ccc(C(=O)NCOC)cc21 | 128 µL/min/mg | 7 | 8.3 µM
20 | O=C(Nc1nc2cncnc2n1CC(F)(F)F)c1ccc(C(F)(F)F)nc1 | – | 6 | 0.51 µM
21 | Cc1cc(C(=O)Nc2nc3ccc(C#N)cc3n2CC(F)(F)F)[nH]n1 | – | 1 | 36 µM
22 | O=C(Nc1nc2ccc(F)cc2n1CC(F)(F)F)c1ccc(C(F)(F)F)nc1 | 86 µL/min/mg | > 2 | 42 µM
23 | CCCn1c(NS(=O)(=O)c2ccc(Br)cc2)nc2ccccc21 | – | – | > 64 µM
24 | Cn1nccc1C(=O)Nc1nc2cc(S(C)(=O)=O)ccc2n1CC(F)(F)F | – | 6 | 2.2 µM
25 | CCCn1c(NC(=O)Cc2ccc(F)cc2)nc2ccccc21 | – | – | 2.1 µM
26 | N#Cc1ccc2nc(NC(=O)c3ccnc(C(F)(F)F)c3)n(CCF)c2c1 | – | 1 | 49 µM
27 | CCCn1c(NC(=O)Cc2ccc(Cl)cc2)nc2ccccc21 | 3090 µL/min/mg | – | 1.89 µM
28 | CCCn1c(NC(=O)c2ccc(F)cc2)nc2ccc(F)cc21 | – | – | > 64 µM
29 | CN(C)c1ccc(C(=O)Nc2nc3ccc(C#N)cc3n2CC(F)(F)F)cn1 | – | > 7 | 8.6 µM
30 | N#Cc1ccc2nc(NC(=O)c3cc(C(F)(F)F)nn3CC(=O)O)n(CC(F)(F)F)c2c1 | – | 1 | 64 µM
31 | O=C(Nc1nc2cncnc2n1CC(F)(F)F)c1ccnc(C(F)(F)F)c1 | – | 5 | 1.1 µM
32 | CCCn1c(NC(=O)Cc2ccc(F)cc2)nc2ccc(C(=O)O)cc21 | – | 1 | > 64 µM
33 | N#Cc1ccc2nc(NC(=O)c3cnc(C(F)(F)F)nc3)n(CC(F)(F)F)c2c1 | – | 8 | 0.24 µM
34 | O=C(Nc1nc2cc(F)ccc2n1C1CCNCC1)c1cccnc1 | – | 3 | 9.2 µM
35 | Cn1nncc1C(=O)Nc1nc2ccc(C#N)cc2n1CC(F)(F)F | – | > 3 | 24 µM
36 | CCCn1c(CCNC(=O)Cc2ccc(Cl)cc2)nc2ccccc21 | – | – | 33 µM
